Screening results from PubChem BioAssay.
Neddylation inh: cullin neddylation inhibition; AID 651699; calls only at 25 µM; P61081+Q13564; TR-FRET cullin neddylation, biochemical; 360,000 compounds, 0.58% hits; in the data active = inhibition above about 36%
proCasp3 act: activators of human procaspase-3 | 330,000 compounds, 0.11% hits | activation, % at 8.5 µM | recombinant procaspase-3 D3A, Ac-DEVD-pNA absorbance 405 nm | AID 463141 | P42574;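 active = activation above the mean of all tested compounds plus 3 SD, cut at about 21% in these data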;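 note: 0% = DMSO alone and 100% = DMSO wells spiked with extra 5 µM PC-3 D3A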
Target sequence (P42574 whole entry D9A/D28A/D175A): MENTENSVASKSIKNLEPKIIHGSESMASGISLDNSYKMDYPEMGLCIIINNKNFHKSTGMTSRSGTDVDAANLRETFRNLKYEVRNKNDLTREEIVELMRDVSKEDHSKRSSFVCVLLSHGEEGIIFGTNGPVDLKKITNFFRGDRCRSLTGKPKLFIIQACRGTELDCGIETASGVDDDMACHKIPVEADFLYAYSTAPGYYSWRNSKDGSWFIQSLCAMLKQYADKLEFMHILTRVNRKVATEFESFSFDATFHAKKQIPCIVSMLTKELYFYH
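Assay system – Procaspase-3 D3A mutant · Benchmarks – DMSO low control, extra-enzyme high control · Technique – 405 nm absorbance of p-nitroaniline, reads at 0 and 120 min · Doses – 8.5 µM nominal · Measure – % activation between DMSO and enzyme-spiked controls · Also added – Ac-DEVD-pNA chromogenic peptide substrate · Schedule – 1 h compound preincubation, 2 h substrate hydrolysis at 25 °C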
VIM-2 inhibitor: blocks Pseudomonas aeruginosa VIM-2 metallo-beta-lactamase; purified VIM-2, nitrocefin hydrolysis, epi-absorbance fluorescence; inhibition, % at 5.6 µM; 290,000 compounds, 0.89% hits; AID 1527;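 active = inhibition above the mean of all tested compounds plus 3 SD, cutoff set per screening run, cut at about 7.5% in these data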;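 note: red hydrolysis product quenches plate fluorescence so inhibitors raise well fluorescence; 0% = enzyme with DMSO and 100% = DMSO without enzyme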
IMP-1 inhibitor: inhibitors of Pseudomonas aeruginosa IMP-1 metallo-beta-lactamase; purified IMP-1, nitrocefin hydrolysis, epi-absorbance fluorescence; inhibition, % at 5.6 µM; 290,000 compounds, 0.45% hits;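 active = inhibition above the mean plus 3 SD of all compounds in the same screening run, cut at about 4.5% in these data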;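 note: 0% = IMP-1 with DMSO and 100% = DMSO wells lacking enzyme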
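Material – recombinant IMP-1 enzyme, purified · Amount – IMP-1 0.2 nM before substrate addition · Medium – HEPES buffer pH 7.1 with ZnSO4 and Brij 35 · Timing – 25 °C, 15 min preincubation, 25 min reaction · Measured by – plate fluorescence quenching by hydrolysis product, ex 480/em 530 nm · Read-out – percent enzyme inhibition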
procasp7 counter: counter-screen for procaspase-3 activators: activators of human procaspase-7; P55210; recombinant procaspase-7, Ac-DEVD-pNA absorbance 405 nm; D23A/D198A/D206A triple mutant, cannot self-cleave; scale: DMSO 0, 5 µM enzyme 100; activation, % at 8.5 µM; 330,000 compounds, 0.093% hits; AID 463210;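 active = percent activation above the screen-wide mean plus 3 SD, cut at about 25% in these data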
Target sequence (P55210 whole entry D23A/D198A/D206A): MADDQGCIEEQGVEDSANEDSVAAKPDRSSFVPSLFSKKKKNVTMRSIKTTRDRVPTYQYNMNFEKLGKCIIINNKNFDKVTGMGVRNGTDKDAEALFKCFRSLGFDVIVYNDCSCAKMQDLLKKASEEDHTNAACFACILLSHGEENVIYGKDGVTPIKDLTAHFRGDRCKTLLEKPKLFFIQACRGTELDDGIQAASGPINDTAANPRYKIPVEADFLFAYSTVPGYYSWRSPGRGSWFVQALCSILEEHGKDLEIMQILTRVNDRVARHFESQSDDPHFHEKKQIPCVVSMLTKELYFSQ
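Assay system: Uncleavable procaspase-7 mutant enzyme; Input: 2 µM procaspase-7 mutant as dispensed; Also added: DEVD-pNA substrate; Medium: Zinc-free HEPES pH 7.4 with 300 mM NaCl, 0.01% Triton X-100; Timing: 1 h compound preincubation, 2 h substrate cleavage, 25 °C; Measured by: Epi-absorbance of released pNA at 405 nm, two timepoints.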
PolyA inhibitor: inhibitors of polyadenylation in S. cerevisiae. S. cerevisiae SKY197-pL101 polyadenylation reporter, beta-gal luminescence; efflux-impaired pdr1/pdr3 knockout yeast; score 100 = 6 SD above DMSO. activity score, % at 12 µM. 300,000 compounds, 0.02% hits. AID 1875;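 active = lowest replicate activity score at least 50, where 100 means six control SD above control mean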;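 note: yeast exposed to compound for 9 h at 30 °C; higher score means more reporter readthrough which indicates perturbed polyadenylation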
PC3 D3A act: counter-screen: procaspase-3 (human) activation; shares compounds with procasp7 counter; recombinant PC-3 D3A, Ac-DEVD-pNA absorbance 405 nm; aspartates 9, 28, 175 changed to alanine; 100% = enzyme control; activation, % at 8.5 µM; 290 tested, under 10 active; AID 493114;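 active = mean percent activation across triplicates above a set limit taken from the earlier primary procaspase-3 screen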;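 note: 0% = DMSO wells and 100% = DMSO wells with 5 µM added PC-3 D3A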
PC7 dual conf: activates human procaspase-7, confirming dual procaspase activators | shares compounds with procasp7 counter | recombinant procaspase-7, Ac-DEVD-pNA absorbance 405 nm; D23A/D198A/D206A mutant that cannot self-cleave | activation, % at 8.5 µM | 290 tested, under 10 active;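 active = mean activation above a set limit carried over from the earlier primary screen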;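 note: 0% = DMSO only and 100% = DMSO with added 5 µM PC-7 enzyme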
Numbers without * were called inactive; i = inactive; · = no result given. Compounds with a hit are over-represented: about 1.7% of the library has one in this group of screens.

SMILES	Neddylation inh	proCasp3 act	VIM-2 inhibitor	IMP-1 inhibitor	procasp7 counter	PolyA inhibitor	PC3 D3A act	PC7 dual conf
COC(=O)C1=C(C)N(Cc2ccccc2)C(=NCCc2ccccn2)N[C@H]1c1cccc(F)c1	i	1	-4	-4	-7	-14	·	·
C=CC[C@@H](CC(=O)N(CCO)Cc1ccccc1)C(=O)N[C@H](C)COC(=O)[C@@H](CC=C)Cc1ccc(F)cc1	i	0	·	·	27*	·	2	1
CCOC(=O)Nc1ccc(Oc2ccccc2)cc1	i	4	-3	-3	1	-10	·	·
O=C(NNC(=O)c1cccc2ccccc12)c1ccc(Cl)cc1	i	·	·	·	·	·	·	·
O=C(Nc1ccccc1)c1cc(C2CCCN(C(=O)C/C=C/c3ccccc3)C2)on1 (stereo unspecified)	i	·	·	·	·	·	·	·
Cc1cc(N/C=C(\C#N)S(=O)(=O)c2ccc(Cl)cc2)nc(C)n1	i	-2	-2	-1	4	8	·	·
COc1ccc(Nc2oc(-c3cccs3)nc2C#N)cc1	·	16	-1	-2	53*	-32	-30	-30
COC(=O)C1=NN(c2ccc(Cl)cc2)C2C(=O)N(c3ccccc3OC)C(=O)C12 (stereo unspecified)	·	15	-3	-1	30*	-27	10	7
CCOc1ccc(N=CC2=C(O)CC(c3ccco3)CC2=O)cc1 (stereo unspecified)	i	38*	-1	-1	54*	2	19	13
C[C@@H]1C(c2cccc(Cl)c2)=NN(c2ccccc2)[C@H]1C(=O)N1CCOC1=O	i	7	·	·	30*	·	-30	-36
CC(Oc1cc2oc(=O)c3c(c2cc1Cl)CCC3)C(=O)NCC1CCC(C(=O)O)CC1 (stereo unspecified)	i	-1	7	-1	-2	16	·	·
O=C(COC(=O)CSc1ccc(F)cc1)NC1CCCCCC1	i	2	·	·	8	·	·	·
N#Cc1cc(Cl)c(N2CCOCC2)cc1C#N	i	-1	-3	-3	4	16	·	·
O=C(Nc1ccc(O)c(-c2nc3ccccc3s2)c1)C1=COCCO1	i	-1	-1	-4	32*	-15	2	1
O=C1C(Cl)=C(NCCc2ccccc2)C(=O)N1CCc1ccccc1	i	4	-2	-3	33*	-1	-12	-6
O=S(=O)(Nc1ccc(-c2csc(-c3ccccc3)n2)cc1)c1ccc(F)cc1	i	4	0	-2	11	18	·	·
CCCCNC(=O)c1cc2c(=O)n3cccc(C)c3nc2n(Cc2ccccc2)c1=N	·	-7	-2	-3	-7	1	·	·
COCCN(C(C)=O)c1nnc(-c2cnccn2)s1	i	-3	-1	0	-7	3	·	·
CC(=O)Nc1ccc(O)c(-c2nc3ccccc3s2)c1	i	8	-4	-2	36*	-2	0	-1
COc1ccc(OC)c2sc(NC(=O)c3ccc(Br)s3)nc12	i	2	0	-2	-2	2	·	·
CCc1ccc(N2CN(Cc3cccnc3)CNC2=S)cc1	i	-2	1	-2	0	7	·	·
COc1ccc(/C=N/NC(=O)c2sc3nc(C)cc(C)c3c2N)cc1	·	19	0	0	49*	3	-28	-35
O=c1cc(-c2ccc(O)cc2)oc2ccc3ccccc3c12	i	22*	·	·	29*	·	4	2
COc1ccc2[nH]c(=O)c(C(c3nnnn3C3CCCCC3)N3CCN(C)CC3)cc2c1 (stereo unspecified)	·	4	-3	-1	13	-4	·	·
N#CNC(=Nc1ccccc1F)SCc1ccc(C(=O)O)cc1	i	0	-1	-3	0	16	·	·
SMILES	Neddylation inh	proCasp3 act	VIM-2 inhibitor	IMP-1 inhibitor	procasp7 counter	PolyA inhibitor	PC3 D3A act	PC7 dual conf
COc1ccc(-c2cc(C(=O)OC3CCOC3=O)c3ccccc3n2)cc1 (stereo unspecified)	·	26*	0	-1	28*	0	18	12
CCNC(=O)c1cc2c(=O)n3cccc(C)c3nc2n(CCc2ccccc2)c1=N	i	-9	-2	-3	-6	9	·	·
O=C(Nc1ncc(Cc2ccccc2)s1)C1CCCO1 (stereo unspecified)	i	5	-1	-4	1	21	·	·
Cc1ccc2sc(N(CCN(C)C)C(=O)c3ccc(S(=O)(=O)N4CC(C)OC(C)C4)cc3)nc2c1C (stereo unspecified)	i	-8	-2	1	-1	-1	·	·
CCn1c(=NC(=O)C2COc3ccccc3O2)sc2c(OC)ccc(OC)c21 (stereo unspecified)	i	6	0	-1	36*	-10	2	2
O=C(Nc1sc2c(c1C(=O)NCC1CCCO1)CCCC2)c1cccs1 (stereo unspecified)	i	16	-2	-4	37*	-37	1	-2
COc1ccc(-c2cc(=O)oc3cc(OC(C)C(=O)O)ccc23)cc1 (stereo unspecified)	i	0	2	-2	-8	13	·	·
CCn1ccnc1CNCc1ccc(OCC(O)CN(C)Cc2ccccc2)cc1 (stereo unspecified)	i	-2	8	-2	6	-6	·	·
Cc1c(Cc2ccccc2)c(=O)oc2cc(O)cc(O)c12	i	21	-3	-3	26*	18	-28	-34
COc1ccc(OC)c(/C=N/NC(=O)c2cc3c(OC)cccc3[nH]2)c1	·	16	-3	-4	38*	8	3	3
CCC(=O)NC(=S)Nc1ccc(S(=O)(=O)N2CCN(C)CC2)cc1	i	-10	3	-1	0	1	·	·
CCCS(=O)(=O)c1c(S(=O)(=O)CCC)c2cc(-c3ccncc3)ccn2c1C(=O)OC	·	29*	-1	-3	34*	1	-29	-35
